Yeast life ext = extends the lifespan of yeast | inhibition of the nicotinamide effect, % at 10 µM | 130,000 compounds, 0.68% hits | AID 775 | S. cerevisiae growth with nicotinamide, OD615; deaD strain in restrictive glucose medium;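 active = inhibition above a set limit, placed 3 SD over the median of all compounds, cut at about 26% in these data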
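Assay system: engineered S. cerevisiae DeaD replicative-lifespan strain, galactose-grown log-phase cells; Buffer or medium: CSMM-D glucose medium, restrictive; Probe or stimulus: nicotinamide 1.5 mM; Compound: single dose 10 µM compound, 0.25% DMSO; Schedule: 4 h preincubation then 48 h treatment at 30 °C; Technique: OD615 measurement.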
MRP-1 activ = activates MRP-1; H69AR cells + doxorubicin, viability rescue, CellTiter-Glo; viability increase, % at 10 µM; 140,000 compounds, 0.61% hits;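 active = viability gain under doxorubicin at or above a set limit, the compound median plus 3 SD, cut at about 4.7% in these data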;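 note: MRP-1 overexpressing cells given doxorubicin 25 µM after compound pretreatment; 18-22 h compound pretreatment then 72 h with doxorubicin before readout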
Phagocyt inh = macrophage phagocytosis inhibition; J774A.1 macrophage IgG-bead phagocytosis, imaging; inhibition, % at 5 µM; 110,000 compounds, 0.07% hits; AID 1029;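 active = inhibition above the mean of the plate negative controls plus 5 SD, cut at about 13% in these data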;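 note: phagocytic index as fraction of beads internalized from green versus red external bead signal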
MRP reversal = compounds reversing MRP-mediated drug resistance; differential viability (reversal), % at 10 µM; 85,000 compounds, 0.04% hits; H69AR cells + 2 uM doxorubicin, CellTiter-Glo, 72 h; AID 602;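 active = viability drop by adding the cancer drug above about 55%, with treated viability meeting a 40% cutoff, limit read from the data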;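 note: larger differential means the compound sensitizes cells more to doxorubicin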
sdo1 growth = compounds rescuing growth of sdo1-depleted yeast, bone marrow failure model; 140,000 compounds, 0.21% hits; S. cerevisiae sdo1-depleted JHY4D growth rescue, OD600 30 h; active compounds read high; pdr5 snq2 efflux-pump mutant strain; z-score at 10 µM;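 active = z-score above 3 at both the 24 hr and the 30 hr optical density reads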
BB579 growth dn = yeast BB579 growth reduction in restrictive medium; S. cerevisiae BB579 growth, OD615, 48 h; inhibition, % at 10 µM; 140,000 compounds, 0.51% hits;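 active = inhibition above a set limit, 3 SD over the mean compound inhibition, cut at about 44% in these data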
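test system = yeast BB579 (DeaD) | buffer or medium = restrictive CSMM-D medium | doses = single compound dose of 10 µM, 0.25% DMSO final | times = 4 h preincubation and 48 h exposure at 30 °C | technique = culture absorbance at 615 nm | benchmarks = amphotericin B 10 µg/mL, positive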
SDO1 rescue DR = SDO1-depleted yeast growth rescue confirmation; shares compounds with sdo1 growth; OD recovery (test concentration not listed); AID 949; 440 compounds, 44% hits; S. cerevisiae JHY4D (SDO1-depleted) growth rescue, OD600, 30 h; active compounds read high; efflux-deficient strain, SNQ2 and PDR5 mutated;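 active = yeast growth recovered at 30 hours, either rising with dose fitted slope above 0.001 or with average optical density gain above 0.07, some results past the limit were not filed as active; inactive = growth falling with dose or no effect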
Hits are given with their value; - = inactive; . = no result shown. Most compounds without a hit are left out; they make up all but 2.1% or so of the library.

SMILES	Yeast life ext	MRP-1 activ	Phagocyt inh	MRP reversal	sdo1 growth	BB579 growth dn	others
CCCCn1c(NC(=O)c2ccco2)c(C(=O)OCC)c2nc3ccccc3nc21	-	-	-	-	-	-
CCOc1cccc(OCC)c2c(C)[n+](CC3CCCO3)c(C)c1-2 (configuration not stated)	-	-	-	-	-	-
CCCCN1C(=O)C(C2c3ccccc3C(=O)N2Cc2ccccc2)C(=O)NC1=S (configuration not stated)	-	-	.	-	-	-
O=C(c1cccn2c(=O)c3cc(Br)ccc3nc12)N1CCC2(CC1)OCCO2	-	4.8	-	-	-	-
CN(C)C(=O)Oc1ccc(-c2cn3cc(Cl)ccc3n2)cc1	-	-	-	.	-	-
CCOC(=O)c1cc(CC)sc1/N=C/c1c(O)[nH]c(=S)[nH]c1=O	-	-	-	.	14	-	SDO1 rescue DR=-
CC(=O)OC1(c2ccccc2)CCN(C)C(C)C1C (configuration not stated)	.	-	.	-	-	-
Clc1ccc(C(c2ccccc2)c2ncc[nH]2)cc1 (configuration not stated)	-	-	-	.	-	-
O=C1C=Cc2ccccc2C1=O	31	-	.	.	-	-
CCN1C(=O)C(=C/C=C/c2ccco2)C(=O)N(CC)C1=S	34	-	-	.	-	-
Cc1ccc(NC(=O)CN2C(=O)CN=C(c3ccccc3)c3cc(Cl)ccc32)cc1	-	-	-	-	-	-
CN(C)c1ccc(NC(=O)CN2C(=O)CN=C(c3ccccc3)c3cc(Cl)ccc32)cc1	-	6.8	-	-	-	-
CCOc1cc(/C=C2/C(=O)NC(=O)N(c3ccc(CC)cc3)C2=O)ccc1OC(=O)c1cccs1	-	-	.	.	-	-
CP(C)(=O)CCC(=O)O	-	-	-	.	-	-
Cc1ccc(N2C(=O)NC(=O)/C(=C\c3ccsc3)C2=O)cc1C	-	5.5	-	.	-	-
O=C1NC(=O)N(c2ccccc2F)C(=O)/C1=C/c1ccc(Sc2nc3ccccc3[nH]2)o1	-	-	-	.	-	-
Cc1ccc(/C=C2\C(=O)NC(=S)N(c3ccccc3F)C2=O)s1	41	-	-	.	-	55
O=C1NC(=O)N(c2ccccc2)C(=O)/C1=C/c1ccc(Sc2ccccc2)o1	32	-	.	.	-	-
COc1ccc(-n2c(O)c(/C=C/C=Nc3ccccc3)c(=O)[nH]c2=O)cc1	-	-	-	.	-	-
CCn1nc(-c2cccs2)nc2c(=O)n(C)c(=O)nc1-2	-	-	-	.	-	100
Cc1ccc(-c2nc3ccc(Cl)cc3n2OC(=O)N(C)C)cc1	92	-	-	-	-	-
Clc1ccc(COC(Cn2ccnc2)c2ccc(Cl)cc2Cl)c(Cl)c1 (configuration not stated)	-	-	.	-	-	100
CCCCn1c(NS(=O)(=O)c2ccc(C)cc2)c(C(=O)OCC)c2nc3ccccc3nc21	93	-	-	.	-	-
CCCCn1c(=O)c(C(=O)Nc2cnccn2)c(O)c2ccccc21	80	-	-	-	-	-
CCN(CC)C(=O)c1ccc(NC(=O)c2cccc(F)c2)cc1	-	-	-	.	-	-
Cc1ccc(/C=C2/C(=O)NC(=O)N(CCc3ccc(F)cc3)C2=O)o1	32	-	.	.	-	-
O=C1/C(=C\c2cc3c(cc2Br)OCO3)N2CCC1CC2	-	-	.	.	-	-
